From ChEMBL document CHEMBL1148313, “A new class of nonpeptide bradykinin B(2) receptor ligand, incorporating a 4-aminoquinoline framework. Identification of a key pharmacophore to determine species difference and agonist/antagonist profile” (J Med Chem, 2004)
pIC50: −log10 of the molar value.

How the values were obtained:
Cavia porcellus [1] = test: In vivo functional antagonistic activity in inhibiting BK (5 ug/kg, i.v.) induced bronchoconstriction in guinea pigs by 10 ug/kg iv administration
Outline: (§1)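 Male Hartley guinea pigs (470–750 g), fasted overnight, pentobarbital 30 mg/kg i.p., ventilated 10 mL/kg at 60 breaths/min, alcuronium 0.5 mg/kg i.v., propranolol 10 mg/kg s.c. BK in saline/0.1% BSA i.v.; compound in 5% citric acid i.v. 25 min after first BK, BK repeated 5 min later. Peak insufflation pressure rise (Konzett–Rössler); % inhibition versus vehicle, n = 3–4.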

B2 bradykinin receptor [2] = molecular target: T1, B2 bradykinin receptor (Homo sapiens, UniProt P30411); test: Inhibition of specific binding of [3H]BK at 1 nM to human bradykinin receptor B2 expressed in CHO cells by 50%.; assay type: cell-based
T1 sequence (P30411 whole entry): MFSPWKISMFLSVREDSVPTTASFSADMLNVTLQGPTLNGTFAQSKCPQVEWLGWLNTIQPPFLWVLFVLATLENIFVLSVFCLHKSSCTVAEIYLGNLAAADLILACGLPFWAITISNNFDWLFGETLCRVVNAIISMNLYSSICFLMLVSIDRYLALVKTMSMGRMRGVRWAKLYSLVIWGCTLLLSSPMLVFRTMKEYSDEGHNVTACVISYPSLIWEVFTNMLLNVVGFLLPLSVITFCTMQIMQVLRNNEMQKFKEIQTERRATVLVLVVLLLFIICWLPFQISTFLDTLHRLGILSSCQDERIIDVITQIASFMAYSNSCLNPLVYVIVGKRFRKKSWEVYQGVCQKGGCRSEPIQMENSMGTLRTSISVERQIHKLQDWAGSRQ
Outline: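 Intact CHO (dhfr−) cells stably expressing human B2, seeded 3.0 × 10⁴/well for 1 day. Incubated with [3H]BK and compound 2 h at 4 °C in HEPES/N-methyl-D-glucamine buffer pH 7.2 with enalaprilat, bacitracin and 0.1% BSA. Cells lysed in SDS/NaOH and counted; nonspecific binding with 1 μM BK. Three experiments.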

B2 bradykinin receptor [3] = molecular target: T2, B2 bradykinin receptor (Cavia porcellus, UniProt O70526); test: Inhibition of specific binding of [3H]BK at 0.06 nM to bradykinin receptor B2 in guinea pig ileum membrane preparations by 50%.; assay type: cell membranes
T2 sequence (O70526 whole entry): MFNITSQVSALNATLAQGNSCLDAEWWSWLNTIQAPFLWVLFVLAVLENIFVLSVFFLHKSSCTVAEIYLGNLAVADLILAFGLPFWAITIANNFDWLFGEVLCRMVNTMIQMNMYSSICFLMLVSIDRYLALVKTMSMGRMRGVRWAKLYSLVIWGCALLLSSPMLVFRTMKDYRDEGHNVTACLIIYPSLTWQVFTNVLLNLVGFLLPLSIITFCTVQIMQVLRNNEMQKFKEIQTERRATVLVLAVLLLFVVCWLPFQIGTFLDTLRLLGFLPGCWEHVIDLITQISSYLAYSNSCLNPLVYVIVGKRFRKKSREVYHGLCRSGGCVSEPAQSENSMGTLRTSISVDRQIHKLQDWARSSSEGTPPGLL
Outline: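 Ileum membranes from male Hartley guinea pigs, 0.2 mg protein/mL, in TES pH 6.8 containing phenanthroline, bacitracin, DTT, captopril and 0.1% BSA. Incubated with [3H]BK and compound at room temperature for 60 min. GF/B filtration, scintillation counting; nonspecific binding with 1 μM BK. Three experiments.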

CHO [4] = test: Relative agonistic activity in IP formation compared to BK (10 nM) IPs in CHO cells expressing the cloned human B2 receptor at 10 uM concentration; assay type: functional, Cricetulus griseus
Outline: (§2)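 Human B2-CHO cells labeled 24 h with [3H]inositol (1 μCi/mL). Preincubated in PBS/0.2% BSA with 10 mM LiCl for 30 min at 37 °C, then compound for 30 min at 37 °C. Stopped with 5% TCA. IP1–IP3 separated on AG 1-X8 and counted. Basal counts subtracted; response expressed relative to 10 nM BK.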

CHO [5] = test: Relative agonistic activity in IP formation compared to BK (10 nM) IPs in CHO cells expressing the cloned human B2 receptor at 1 uM concentration; assay type: functional, Cricetulus griseus; outline: as §2
Cavia porcellus [6] = test: In vivo functional antagonistic activity in inhibiting BK (5 ug/kg, i.v.) induced bronchoconstriction in guinea pigs by 100 ug/kg iv administration; outline: as §1

Row | SMILES | Inhibition (Cavia porcellus [1]) | pIC50 (B2 bradykinin receptor [2]) | pIC50 (B2 bradykinin receptor [3]) | Relative agonistic activity (CHO [4]) | Relative agonistic activity (CHO [5]) | Inhibition (Cavia porcellus [6])
1 | Cc1cc(N(C)C)c2cccc(OCc3c(Cl)ccc(N(C)C(=O)CNC(=O)/C=C/c4ccc(C(=O)N(C)C)cc4)c3Cl)c2n1.Cl.Cl | 73.4% |  |  |  |  | 
2 | CNC(=O)c1ccc(/C=C/C(=O)NCC(=O)N(C)c2ccc(Cl)c(COc3cccc4c(N5CCCC5)cc(C)nc34)c2Cl)cc1 |  | 7.06 | 5.64 |  |  | 
3 | CNC(=O)c1ccc(/C=C/C(=O)NCC(=O)N(C)c2ccc(Cl)c(COc3cccc4c(NCCOC)cc(C)nc34)c2Cl)cc1 |  | 7.39 | 7.31 |  |  | 
4 | CNC(=O)c1ccc(/C=C/C(=O)NCC(=O)N(C)c2ccc(Cl)c(COc3cccc4c(N5CCN(C)CC5)cc(C)nc34)c2Cl)cc1 |  | 7.01 | 5.82 |  |  | 
5 | CNC(=O)c1ccc(/C=C/C(=O)NCC(=O)N(C)c2ccc(Cl)c(COc3cccc4c(N5CCCCC5)cc(C)nc34)c2Cl)cc1.Cl.Cl.Cl.Cl |  | 8.96 | 7.17 | 4.2% | 4.4% | 
6 | CNC(=O)c1ccc(/C=C/C(=O)NCC(=O)N(C)c2ccc(Cl)c(COc3cccc4c(N(CCOC)CCOC)cc(C)nc34)c2Cl)cc1 |  | 7.72 | 6.25 |  |  | 
7 | CNC(=O)c1ccc(/C=C/C(=O)NCC(=O)N(C)c2ccc(Cl)c(COc3cccc4c(N5CCCCCC5)cc(C)nc34)c2Cl)cc1 |  | 7.43 | 6.08 |  |  | 
8 | Cc1cc(N2CCOCC2)c2cccc(OCc3c(Cl)ccc(N(C)C(=O)CNC(=O)/C=C/c4ccc(N5CCCC5=O)cc4)c3Cl)c2n1.Cl.Cl.Cl.Cl |  | 8.74 | 7.89 | 9.2% | 6% | 
9 | Cc1cc(N2CCCCC2)c2cccc(OCc3c(Cl)ccc(N(C)C(=O)CNC(=O)/C=C/c4ccc(C(=O)N(C)C)cc4)c3Cl)c2n1.Cl.Cl.Cl.Cl |  | 9.12 | 7.52 | 21.8% | 17.2% | 
10 | Cc1cc(N(C)C)c2cccc(OCc3c(Cl)ccc(N(C)C(=O)CNC(=O)/C=C/c4ccc(C(=O)N(C)C)nc4)c3Cl)c2n1.Cl.Cl.Cl.Cl | 89.7% | 8.40 | 8.09 |  |  | 
11 | Cc1cc(N2CCCCC2)c2cccc(OCc3c(Cl)ccc(N(C)C(=O)CNC(=O)/C=C/c4ccc(N5CCCC5=O)cc4)c3Cl)c2n1.Cl.Cl.Cl.Cl |  | 8.92 | 7.55 | 18.7% | 14.8% | 
12 | CC(=O)Nc1ccc(/C=C/C(=O)NCC(=O)N(C)c2ccc(Cl)c(COc3cccc4c(N(C)C)cc(C)nc34)c2Cl)cc1C.Cl.Cl.Cl.Cl |  | 8.32 | 7.68 |  |  | 94.7%
13 | Cc1cc(N2CCOCC2)c2cccc(OCc3c(Cl)ccc(N(C)C(=O)CNC(=O)/C=C/c4ccc(C(=O)N(C)C)cc4)c3Cl)c2n1 |  | 9.06 | 7.37 |  |  | 
14 | CNC(=O)c1ccc(/C=C/C(=O)NCC(=O)N(C)c2ccc(Cl)c(COc3cccc4c(N5CCOCC5)cc(C)nc34)c2Cl)cc1.Cl.Cl.Cl.Cl |  | 8.57 | 7.92 | -1.9% | 0.9% | 
15 | CNC(=O)c1ccc(/C=C/C(=O)NCC(=O)N(C)c2ccc(Cl)c(COc3cccc4c(N(C)C)cc(C)nc34)c2Cl)cc1OC.Cl.Cl.Cl.Cl | 88.7% | 8.70 | 8.25 |  |  | 
16 | CC(=O)Nc1ccc(/C=C/C(=O)NCC(=O)N(C)c2ccc(Cl)c(COc3cccc4c(N5CCOCC5)cc(C)nc34)c2Cl)cn1 |  | 8.74 | 7.19 |  |  | 47.8%
17 | Cc1cc(N2CCCCC2)c2cccc(OCc3c(Cl)ccc(N(C)C(=O)CNC(=O)/C=C/c4ccc(C(=O)Nc5ccncc5)cc4)c3Cl)c2n1.Cl |  | 9.28 | 6.62 | 12.7% | 5.7% | 
18 | Cc1cc(N(C)C)c2cccc(OCc3c(Cl)ccc(N(C)C(=O)CNC(=O)/C=C/c4ccc(C(=O)NCc5ccccn5)cc4)c3Cl)c2n1.Cl |  | 8.23 | 7.55 |  |  | 97.3%
19 | Cc1cc(N2CCCCC2)c2cccc(OCc3c(Cl)ccc(N(C)C(=O)CNC(=O)/C=C/c4ccc(NC(=O)c5ccncc5)cc4)c3Cl)c2n1.Cl |  | 8.80 | 7.12 | 5.3% | 5.6% | 
20 | CNC(=O)c1ccc(/C=C/C(=O)NCC(=O)N(C)c2ccc(Cl)c(COc3cccc4c(NCCN(C)C)cc(C)nc34)c2Cl)cc1 |  | 5.60 | 5.64 |  |  | 
21 | Cc1cc(N(C)C)c2cccc(OCc3c(Cl)ccc(N(C)C(=O)CNC(=O)/C=C/c4ccc(NC(=O)c5ccncc5)cc4)c3Cl)c2n1.Cl | 59% | 9.33 | 8.16 |  |  | 
22 | CNC(=O)c1ccc(/C=C/C(=O)NCC(=O)N(C)c2ccc(Cl)c(COc3cccc4c(N5CCOCC5)cc(C)nc34)c2Cl)cn1.Cl |  | 8.96 | 7.07 |  |  | 72.3%
23 | Cc1cc(N(C)C)c2cccc(OCc3c(Cl)ccc(N(C)C(=O)CNC(=O)Nc4cccc(C(=O)Nc5ccncc5)c4)c3Cl)c2n1.Cl |  | 8.66 | 7.92 |  |  | 97.7%
24 | CNC(=O)c1ccc(/C=C/C(=O)NCC(=O)N(C)c2ccc(Cl)c(COc3cccc4c(N(C)C)cc(C)nc34)c2Cl)cn1.Cl | 85.5% | 8.80 | 8.92 |  |  | 
25 | Cc1cc(N(C)C)c2cccc(OCc3c(Cl)ccc(N(C)C(=O)CNC(=O)/C=C/c4ccc(C(=O)Nc5ccncc5)cc4)c3Cl)c2n1.Cl | 86.3% | 9.15 | 8.29 |  |  | 
26 | Cc1cc(N2CCOCC2)c2cccc(OCc3c(Cl)ccc(N(C)C(=O)CNC(=O)/C=C/c4ccc(NC(=O)c5ccncc5)cc4)c3Cl)c2n1.Cl |  | 9.00 | 7.54 | 0.9% | -0.1% | 
27 | Cc1cc(N2CCOCC2)c2cccc(OCc3c(Cl)ccc(N(C)C(=O)CNC(=O)/C=C/c4ccc(C(=O)Nc5ccncc5)cc4)c3Cl)c2n1.Cl | 46.2% | 9.19 | 7.43 |  |  | 91.8%
28 | Cc1cc(N2CCCCC2)c2cccc(OCc3c(Cl)ccc(N(C)C(=O)CNC(=O)/C=C/c4ccc(C(=O)NCc5ccccn5)cc4)c3Cl)c2n1.Cl |  | 8.60 | 7.40 |  |  | 72.6%
29 | CC(=O)Nc1ccc(/C=C/C(=O)NCC(=O)N(C)c2ccc(Cl)c(COc3cccc4c(N(C)C)cc(C)nc34)c2Cl)cn1.Cl | 89.4% | 8.38 | 8.20 |  |  | 
